According to ChEMBL document CHEMBL1149207, “Non-nucleoside inhibitors of the hepatitis C virus NS5B polymerase: discovery of benzimidazole 5-carboxylic amide derivatives with low-nanomolar potency” (Bioorg Med Chem Lett, 2004):
pIC50: −log10 of the molar value.

Biological target: RNA-directed RNA polymerase (Hepacivirus hominis, UniProt O39930)
Assay: Concentration required for inhibiting hepatitis C virus NS5B RNA polymerase activity.
Procedure, shortened: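 HCV NS5B polymerase IC50; each value is the mean of at least duplicate experiments, run on two separate weighings of compound.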

Sequence of RNA-directed RNA polymerase (O39930 whole entry): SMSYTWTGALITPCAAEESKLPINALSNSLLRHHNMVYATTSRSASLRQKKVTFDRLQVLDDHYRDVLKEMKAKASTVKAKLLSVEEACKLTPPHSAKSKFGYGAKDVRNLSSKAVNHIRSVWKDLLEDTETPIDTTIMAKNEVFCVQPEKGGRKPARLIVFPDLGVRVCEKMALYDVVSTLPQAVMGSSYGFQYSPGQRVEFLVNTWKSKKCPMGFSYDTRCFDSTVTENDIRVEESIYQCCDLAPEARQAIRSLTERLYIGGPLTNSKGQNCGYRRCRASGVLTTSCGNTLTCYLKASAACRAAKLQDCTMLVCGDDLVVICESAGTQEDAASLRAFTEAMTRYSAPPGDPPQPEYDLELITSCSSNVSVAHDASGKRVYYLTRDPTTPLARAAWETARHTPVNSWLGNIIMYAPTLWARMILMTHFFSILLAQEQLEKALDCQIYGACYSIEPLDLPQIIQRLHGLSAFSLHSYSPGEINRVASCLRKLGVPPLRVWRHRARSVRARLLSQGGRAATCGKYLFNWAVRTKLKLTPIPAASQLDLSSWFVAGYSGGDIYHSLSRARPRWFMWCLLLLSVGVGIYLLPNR

Compound	pIC50
O=C(N[C@@H](Cc1c[nH]c2ccccc12)C(=O)O)c1ccc2c(c1)nc(-c1ccccn1)n2C1CCCCC1	5.72
COc1ccc([C@H](C)NC(=O)c2ccc3c(c2)nc(-c2ccccn2)n3C2CCCCC2)cc1OC	4.92
Cc1ccc2[nH]cc(C[C@H](NC(=O)c3ccc4c(c3)nc(-c3ccoc3)n4C3CCCCC3)C(=O)O)c2c1	5.66
COc1ccc([C@H](NC(=O)c2ccc3c(c2)nc(-c2ccccn2)n3C2CCCCC2)C(=O)O)cc1OC	5.70
O=C(N[C@@H](Cc1c[nH]c2ccc(F)cc12)C(=O)O)c1ccc2c(c1)nc(-c1ccoc1)n2C1CCCCC1	5.54
O=C(N[C@@H](Cc1ccccc1)C(=O)O)c1ccc2c(c1)nc(-c1ccccn1)n2C1CCCCC1	5.15
O=C(N[C@@H](Cc1ccccc1)C(=O)O)c1ccc2c(c1)nc(-c1ccoc1)n2C1CCCCC1	5.40
O=C(N[C@@H](Cc1c[nH]c2ccc([N+](=O)[O-])cc12)C(=O)O)c1ccc2c(c1)nc(-c1ccoc1)n2C1CCCCC1	5.70
COc1ccc(CNC(=O)c2ccc3c(c2)nc(-c2ccccn2)n3C2CCCCC2)cc1OC	5.15
O=C(N[C@H](Cc1c[nH]c2ccc(O)cc12)C(=O)O)c1ccc2c(c1)nc(-c1ccoc1)n2C1CCCCC1	6.15
Cc1[nH]c2ccc(O)cc2c1C[C@H](NC(=O)c1ccc2c(c1)nc(-c1ccoc1)n2C1CCCCC1)C(=O)O	6.34
O=C(N[C@@H](Cc1ccc(O)cc1)C(=O)O)c1ccc2c(c1)nc(-c1ccccn1)n2C1CCCCC1	5.82
COc1ccc([C@@H](C)NC(=O)c2ccc3c(c2)nc(-c2ccccn2)n3C2CCCCC2)cc1OC	5.52
O=C(NCCc1c[nH]c2ccc(O)cc12)c1ccc2c(c1)nc(-c1ccoc1)n2C1CCCCC1	5.82

The next compounds have a higher pIC50 than those just listed; values first:

pIC50	Compound
8.10	O=C(O)C(=O)Nc1ccc2[nH]cc(C[C@H](NC(=O)c3ccc4c(c3)nc(-c3ccoc3)n4C3CCCCC3)C(=O)O)c2c1
6.40	O=C(N[C@@H](Cc1ccc(O)cc1)C(=O)O)c1ccc2c(c1)nc(-c1ccoc1)n2C1CCCCC1
7.22	CC(=O)Nc1ccc2[nH]cc(C[C@H](NC(=O)c3ccc4c(c3)nc(-c3ccoc3)n4C3CCCCC3)C(=O)O)c2c1
7.05	Nc1ccc2[nH]cc(C[C@H](NC(=O)c3ccc4c(c3)nc(-c3ccoc3)n4C3CCCCC3)C(=O)O)c2c1
7.70	O=C(O)c1ccc2[nH]cc(C[C@H](NC(=O)c3ccc4c(c3)nc(-c3ccoc3)n4C3CCCCC3)C(=O)O)c2c1
6.80	Cn1cc(C[C@@H](NC(=O)c2ccc3c(c2)nc(-c2ccoc2)n3C2CCCCC2)C(=O)O)c2cc(O)ccc21
6.92	CS(=O)(=O)Nc1ccc2[nH]cc(C[C@H](NC(=O)c3ccc4c(c3)nc(-c3ccoc3)n4C3CCCCC3)C(=O)O)c2c1
6.40	COc1ccc([C@H](NC(=O)c2ccc3c(c2)nc(-c2ccoc2)n3C2CCCCC2)C(=O)O)cc1OC
6.40	O=C(N[C@@H](Cc1c[nH]c2ccccc12)C(=O)O)c1ccc2c(c1)nc(-c1ccoc1)n2C1CCCCC1
7.72	O=C(O)COc1ccc2[nH]cc(C[C@H](NC(=O)c3ccc4c(c3)nc(-c3ccoc3)n4C3CCCCC3)C(=O)O)c2c1
7.82	O=C(N[C@@H](Cc1c[nH]c2ccc(C3N=NN=N3)cc12)C(=O)O)c1ccc2c(c1)nc(-c1ccoc1)n2C1CCCCC1
7.30	O=C(N[C@@H](Cc1c[nH]c2ccc(O)cc12)C(=O)O)c1ccc2c(c1)nc(-c1ccoc1)n2C1CCCCC1
6.85	O=C(N[C@@H](Cc1c[nH]c2ccc(O)cc12)C(=O)O)c1ccc2c(c1)nc(-c1ccccn1)n2C1CCCCC1
6.82	O=C(N[C@@H](Cc1c[nH]c2ccc(NS(=O)(=O)C(F)(F)F)cc12)C(=O)O)c1ccc2c(c1)nc(-c1ccoc1)n2C1CCCCC1
7.00	CC(C)(Oc1ccc2[nH]cc(C[C@H](NC(=O)c3ccc4c(c3)nc(-c3ccoc3)n4C3CCCCC3)C(=O)O)c2c1)C(=O)O
6.40	COc1ccc2[nH]cc(C[C@H](NC(=O)c3ccc4c(c3)nc(-c3ccoc3)n4C3CCCCC3)C(=O)O)c2c1
7.43	NC(=O)c1ccc2[nH]cc(C[C@H](NC(=O)c3ccc4c(c3)nc(-c3ccoc3)n4C3CCCCC3)C(=O)O)c2c1
